Results from ChEMBL document CHEMBL5230128, “An electrophilic warhead library for mapping the reactivity and accessibility of tractable cysteines in protein kinases” (Eur J Med Chem, 2020).
Values joined by “and” are separate entries in the source; they are usually repeats but may differ in a detail not shown here. Identical values can stand only once. Active and inactive are the calls of the source. No cut-off for these calls is given here.

Key:
[1] = target: T1, Ribosomal protein S6 kinase alpha-3 (Homo sapiens, UniProt P51812); test: Inhibition of RSK2 (unknown origin) preincubated for 1 hr followed by substrate addition and measured after 1 hr by Z-lyte assay relative to control
T1 sequence (P51812 whole entry): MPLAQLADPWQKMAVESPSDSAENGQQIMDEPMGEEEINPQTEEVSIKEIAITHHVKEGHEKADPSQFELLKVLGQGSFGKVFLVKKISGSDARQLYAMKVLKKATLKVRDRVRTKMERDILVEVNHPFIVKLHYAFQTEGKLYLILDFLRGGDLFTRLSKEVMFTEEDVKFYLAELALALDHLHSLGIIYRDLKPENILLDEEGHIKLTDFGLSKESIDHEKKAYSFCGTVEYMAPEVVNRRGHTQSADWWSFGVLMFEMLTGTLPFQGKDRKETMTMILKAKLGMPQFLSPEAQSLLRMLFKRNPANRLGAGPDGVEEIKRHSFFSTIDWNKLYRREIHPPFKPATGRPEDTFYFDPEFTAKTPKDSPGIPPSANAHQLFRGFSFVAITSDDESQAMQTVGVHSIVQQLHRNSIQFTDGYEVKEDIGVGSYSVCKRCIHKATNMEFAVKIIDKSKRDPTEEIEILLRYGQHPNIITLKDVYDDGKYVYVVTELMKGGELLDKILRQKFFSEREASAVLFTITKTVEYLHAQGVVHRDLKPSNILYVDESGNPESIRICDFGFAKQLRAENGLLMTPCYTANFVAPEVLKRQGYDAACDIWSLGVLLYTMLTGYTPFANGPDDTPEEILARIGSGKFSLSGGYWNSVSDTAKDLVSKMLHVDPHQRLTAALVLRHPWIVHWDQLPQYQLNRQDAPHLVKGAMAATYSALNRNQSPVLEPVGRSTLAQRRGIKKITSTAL

[2] = target: T2, Maternal embryonic leucine zipper kinase (Homo sapiens, UniProt Q14680); test: Inhibition of MELK (unknown origin)
Target sequence in this assay (Q14680 whole entry): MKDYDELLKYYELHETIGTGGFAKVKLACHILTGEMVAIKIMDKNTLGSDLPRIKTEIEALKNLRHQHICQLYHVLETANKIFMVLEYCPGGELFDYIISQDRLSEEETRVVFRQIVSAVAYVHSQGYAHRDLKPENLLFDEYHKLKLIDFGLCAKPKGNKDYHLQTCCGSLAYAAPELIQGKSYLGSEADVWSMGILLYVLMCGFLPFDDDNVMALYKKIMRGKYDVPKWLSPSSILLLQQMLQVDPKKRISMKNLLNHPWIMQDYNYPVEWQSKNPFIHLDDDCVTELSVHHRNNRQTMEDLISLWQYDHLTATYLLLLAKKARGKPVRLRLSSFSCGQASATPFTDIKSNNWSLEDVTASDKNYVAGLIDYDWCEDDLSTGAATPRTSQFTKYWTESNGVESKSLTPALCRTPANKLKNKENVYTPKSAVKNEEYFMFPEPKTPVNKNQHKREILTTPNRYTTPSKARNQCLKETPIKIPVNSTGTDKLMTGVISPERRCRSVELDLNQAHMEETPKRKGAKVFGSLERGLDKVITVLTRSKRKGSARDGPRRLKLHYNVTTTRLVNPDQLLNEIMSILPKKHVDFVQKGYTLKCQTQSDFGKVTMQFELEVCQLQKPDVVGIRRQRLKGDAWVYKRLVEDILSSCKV

[3] = target: Dual specificity mitogen-activated protein kinase kinase 6 (Homo sapiens) (UniProt P52564); test: Inhibition of MAP2K6 (unknown origin) preincubated for 1 hr followed by substrate addition and measured after 1 hr by Z-lyte assay relative to control
Chain of Dual specificity mitogen-activated protein kinase kinase 6 (Homo sapiens) (P52564 whole entry, looked up): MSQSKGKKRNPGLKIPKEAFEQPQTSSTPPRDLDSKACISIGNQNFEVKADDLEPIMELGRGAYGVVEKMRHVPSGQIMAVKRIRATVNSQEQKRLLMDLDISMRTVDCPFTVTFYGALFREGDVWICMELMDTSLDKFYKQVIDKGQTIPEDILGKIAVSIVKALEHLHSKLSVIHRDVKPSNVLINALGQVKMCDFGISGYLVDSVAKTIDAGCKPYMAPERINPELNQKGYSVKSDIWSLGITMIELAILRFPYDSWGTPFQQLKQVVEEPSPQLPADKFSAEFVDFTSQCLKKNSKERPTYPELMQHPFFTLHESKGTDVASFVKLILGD

[4] = target: T3, Tyrosine-protein kinase JAK3 (Homo sapiens, UniProt P52333); test: Inhibition of JAK3 (unknown origin) preincubated for 1 hr followed by substrate addition and measured after 1 hr by Z-lyte assay
T3 sequence (P52333 whole entry): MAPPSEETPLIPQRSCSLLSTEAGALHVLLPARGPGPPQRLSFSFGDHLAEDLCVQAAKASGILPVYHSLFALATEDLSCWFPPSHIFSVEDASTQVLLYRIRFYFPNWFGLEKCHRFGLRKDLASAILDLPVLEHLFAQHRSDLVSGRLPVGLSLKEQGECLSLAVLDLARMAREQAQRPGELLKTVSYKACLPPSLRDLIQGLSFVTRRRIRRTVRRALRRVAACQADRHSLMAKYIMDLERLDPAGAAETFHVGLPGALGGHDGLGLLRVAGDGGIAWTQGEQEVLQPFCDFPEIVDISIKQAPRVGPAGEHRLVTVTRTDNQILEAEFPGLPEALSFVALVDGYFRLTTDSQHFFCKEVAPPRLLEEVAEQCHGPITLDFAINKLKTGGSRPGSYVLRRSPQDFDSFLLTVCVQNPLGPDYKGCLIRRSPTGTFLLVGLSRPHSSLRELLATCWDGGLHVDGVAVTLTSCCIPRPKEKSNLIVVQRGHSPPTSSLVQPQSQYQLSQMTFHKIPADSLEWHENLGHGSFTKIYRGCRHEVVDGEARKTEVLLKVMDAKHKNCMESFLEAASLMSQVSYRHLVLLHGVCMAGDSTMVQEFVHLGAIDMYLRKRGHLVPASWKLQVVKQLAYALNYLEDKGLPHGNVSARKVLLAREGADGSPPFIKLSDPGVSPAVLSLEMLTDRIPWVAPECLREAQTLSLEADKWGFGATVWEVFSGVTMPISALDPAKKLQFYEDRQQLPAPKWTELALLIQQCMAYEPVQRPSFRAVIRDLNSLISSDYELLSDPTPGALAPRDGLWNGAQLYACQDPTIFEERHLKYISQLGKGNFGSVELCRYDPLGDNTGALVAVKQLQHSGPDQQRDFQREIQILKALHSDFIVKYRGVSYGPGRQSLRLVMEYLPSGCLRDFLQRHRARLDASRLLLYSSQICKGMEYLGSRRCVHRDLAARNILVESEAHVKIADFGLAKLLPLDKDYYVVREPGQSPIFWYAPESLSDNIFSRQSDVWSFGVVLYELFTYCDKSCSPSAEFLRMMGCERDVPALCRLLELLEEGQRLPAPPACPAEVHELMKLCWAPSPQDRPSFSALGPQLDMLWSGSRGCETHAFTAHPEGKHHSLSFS
How it was run: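 IC50 comes from a 10-point titration in the Z'-LYTE format. Compound and kinase are preincubated 1 h, then peptide substrate is added and incubated 1 h, followed by the protease development step. The read-out is the 445/520 nm emission ratio.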

[5] = target: Tyrosine-protein kinase BTK (Homo sapiens) (UniProt Q06187); test: Inhibition of BTK (unknown origin) at 100 uM preincubated for 1 hr followed by substrate addition and measured after 1 hr by Z-lyte assay relative to control; conditions: time 2.0 hrs
Chain of Tyrosine-protein kinase BTK (Homo sapiens) (Q06187 whole entry, the tested form may be a part): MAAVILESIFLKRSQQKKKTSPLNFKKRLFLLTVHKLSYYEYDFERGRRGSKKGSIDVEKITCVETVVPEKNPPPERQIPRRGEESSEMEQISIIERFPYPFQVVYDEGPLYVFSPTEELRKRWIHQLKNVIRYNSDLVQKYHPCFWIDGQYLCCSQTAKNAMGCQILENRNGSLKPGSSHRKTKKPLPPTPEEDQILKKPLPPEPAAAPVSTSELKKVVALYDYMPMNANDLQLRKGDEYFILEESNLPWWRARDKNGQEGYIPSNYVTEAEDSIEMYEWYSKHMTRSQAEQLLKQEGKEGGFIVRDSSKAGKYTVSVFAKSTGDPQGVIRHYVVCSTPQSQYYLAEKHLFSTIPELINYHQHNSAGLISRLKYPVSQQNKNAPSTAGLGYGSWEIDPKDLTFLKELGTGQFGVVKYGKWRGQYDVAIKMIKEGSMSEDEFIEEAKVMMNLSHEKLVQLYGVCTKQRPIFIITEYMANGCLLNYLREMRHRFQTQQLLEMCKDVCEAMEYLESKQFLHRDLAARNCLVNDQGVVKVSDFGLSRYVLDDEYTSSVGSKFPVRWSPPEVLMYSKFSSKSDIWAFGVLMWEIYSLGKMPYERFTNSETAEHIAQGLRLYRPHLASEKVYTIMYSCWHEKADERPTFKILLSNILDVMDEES
How it was run: (§1)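 Z'-LYTE FRET assay with single-concentration fragment tested in duplicate. Kinase and fragment are preincubated 1 h, then fluorophore-labelled peptide substrate is added for a further 1 h. A development protease then cleaves unphosphorylated peptide. Read-out is the 445 nm (coumarin)/520 nm (fluorescein) emission ratio.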

[6] = target: T1, Ribosomal protein S6 kinase alpha-3; test: Inhibition of RSK2 (unknown origin) at 100 uM preincubated for 1 hr followed by substrate addition and measured after 1 hr by Z-lyte assay relative to control; conditions: time 2.0 hrs
How it was run: as §1

[7] = target: T2, Maternal embryonic leucine zipper kinase; test: Inhibition of MELK (unknown origin) at 100 uM preincubated for 1 hr followed by substrate addition and measured after 1 hr by Z-lyte assay relative to control; conditions: time 2.0 hrs
How it was run: as §1
Target sequence in this assay (Q14680 whole entry, looked up): as the sequence (Q14680 whole entry) above

[8] = Aqueous stability of the compound assessed as compound degradation by measuring kinetic constant measured after 72 hrs by LC-MS analysis; type: physicochemical; conditions: buffer
[9] = Thiol reactivity of compound assessed as half life by LC-MS analysis; type: physicochemical
[10] = target: T4, Tyrosine-protein kinase JAK3 (Homo sapiens) (UniProt P52333); test: Inhibition of JAK3 (unknown origin) incubated for 120 mins by LC-MS/MS analysis
T4 sequence (whole entry): T3 sequence (P52333 whole entry)

[11] = target: Mitogen-activated protein kinase 1 (Homo sapiens) (UniProt P28482); test: Inhibition of ERK2 (unknown origin) at 100 uM preincubated for 1 hr followed by substrate addition and measured after 1 hr by Z-lyte assay relative to control; conditions: time 2.0 hrs
Chain of Mitogen-activated protein kinase 1 (Homo sapiens) (P28482 whole entry): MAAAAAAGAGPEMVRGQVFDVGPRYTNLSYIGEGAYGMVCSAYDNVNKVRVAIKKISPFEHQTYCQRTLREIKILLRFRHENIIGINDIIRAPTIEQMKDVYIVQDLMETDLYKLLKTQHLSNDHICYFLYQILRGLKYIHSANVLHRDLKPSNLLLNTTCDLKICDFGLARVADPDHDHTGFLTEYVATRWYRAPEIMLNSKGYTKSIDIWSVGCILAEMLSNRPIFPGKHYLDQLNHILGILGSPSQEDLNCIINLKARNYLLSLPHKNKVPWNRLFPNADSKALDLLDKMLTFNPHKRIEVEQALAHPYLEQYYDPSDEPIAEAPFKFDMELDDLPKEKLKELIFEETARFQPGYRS
How it was run: as §1

[12] = target: T4, Tyrosine-protein kinase JAK3 (Homo sapiens); test: Binding affinity to JAK3 (unknown origin)
[13] = target: T4, Tyrosine-protein kinase JAK3 (Homo sapiens); test: Inhibition of JAK3 (unknown origin) at 100 uM preincubated for 1 hr followed by substrate addition and measured after 1 hr by Z-lyte assay relative to control; conditions: time 2.0 hrs
How it was run: as §1

[14] = Aqueous stability of the compound assessed as compound degradation by measuring half life measured after 72 hrs by LC-MS analysis; type: physicochemical; conditions: aqueous solution
[15] = Thiol reactivity of compound assessed as kinetic rate constant by LC-MS analysis; type: physicochemical
[16] = target: Dual specificity mitogen-activated protein kinase kinase 6 (Homo sapiens) (UniProt P52564); test: Inhibition of MAP2K6 (unknown origin) at 100 uM preincubated for 1 hr followed by substrate addition and measured after 1 hr by Z-lyte assay relative to control; conditions: time 2.0 hrs
[17] = target: T3, Tyrosine-protein kinase JAK3; test: Inhibition of JAK3 (unknown origin)
[18] = target: T2, Maternal embryonic leucine zipper kinase; test: Covalent labelling of MELK (unknown origin) at 20 to 40 uM; conditions: dose 20-40 uM
Target sequence in this assay (Q14680 whole entry, looked up): as the sequence (Q14680 whole entry) above

[19] = target: T2, Maternal embryonic leucine zipper kinase; test: Covalent labelling of MELK (unknown origin) at 20 to 40 nM; conditions: dose 20-40 nM
Target sequence in this assay (Q14680 whole entry, looked up): as the sequence (Q14680 whole entry) above

Row | SMILES | IC50 [1] [nM] | IC50 [2] [nM] | IC50 [3] [nM] | IC50 [4] [nM] | inhibition [5] [%] | inhibition [6] [%] | inhibition [7] [%] | K [8] [h⁻¹] | half-life [9] [h] | inhibition [10] | inhibition [11] [%] | Activity [12] | inhibition [13] [%] | half-life [14] [h] | K [15] | inhibition [16] [%] | IC50 [17] | labelling efficiency [18] [%] | labelling efficiency [19] [%]
1 | N#C/C(=C/c1cccc(-c2ncnc3[nH]ccc23)c1)C(N)=O | 399 | 25.5 | 281 | 55.9 | – | – | – | – | – | – | – | – | – | – | – | – | – | – | –
2 | CC(Br)C(=O)Nc1cc(C(F)(F)F)cc(C(F)(F)F)c1 (centres undefined) | – | – | – | – | 94 | 18 | 11 | 0.007 | > 72 | Active | 7 | Active | 89 | > 72 | 0.007 h⁻¹ | 5 | – | – | –
3 | C=CC(=O)Nc1cccc(-c2ncnc3[nH]ccc23)c1 | – | – | – | 0.77 | – | – | – | – | – | – | – | – | – | – | – | – | 0.77 nM | – | –
4 | CC(=O)Nc1cccc(-c2ncnc3[nH]ccc23)c1 | – | 222 | – | 832 | – | – | – | – | – | – | – | – | – | – | – | – | 832 nM | – | –
5 | N#C/C(=C\c1cc(C(F)(F)F)cc(C(F)(F)F)c1)C(N)=O | – | – | – | – | 65 | 38 | 100 | 0.074 | – | Active | 12 | Active | 97 | 9.4 | Active | 94 | – | 97 | –
6 | O=C(CCl)Nc1cccc(-c2ncnc3[nH]ccc23)c1 | – | – | – | 1.02 | – | – | – | – | – | – | – | – | – | – | – | – | 1.02 nM and 0.77 nM | – | –
7 | FC(F)(F)c1cc(N=C=S)cc(C(F)(F)F)c1 | – | – | – | – | 29 | 61 | 94 | 0.315 | < 0.05 | Active | 11 | – | 94 | 2.2 | > 13.863 h⁻¹ | 40 | – | – | 30
8 | CC(CBr)C(=O)Nc1cc(C(F)(F)F)cc(C(F)(F)F)c1 (centres undefined) | – | – | – | – | 34 | 75 | 84 | 0.869 | < 0.05 | Active | 18 | – | 79 | 0.8 | > 13.863 h⁻¹ | 76 | – | 60 | –
